How the values were obtained:
[1] = system: Rattus norvegicus; assay: In vivo inhibition of passive cutaneous anaphylaxis in rats when administered i.p.; format: functional; conditions: ip, read-out: ID50 (the source's name)
Method in brief: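 Adult male Charles River rats (140-160 g, six per group) were sensitized intradermally at two sites with rat serum containing reaginic antibodies to chicken ovalbumin. After 48 h they were challenged iv with 10 mg/kg ovalbumin in 1% Evans blue. Compound was given ip 15 min before challenge. Bluing area was measured 30 min later, and percent inhibition was calculated. ID50 was read graphically from the dose-response curve.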

[2] = system: Rattus norvegicus; assay: In vivo inhibition of passive cutaneous anaphylaxis in rats when administered i.v.; format: functional; conditions: iv, read-out: ID50 (the source's name)
Method in brief: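 Rats (adult male Charles River, 140-160 g, six per group) were sensitized intradermally at two sites with reaginic rat antiserum to chicken ovalbumin. After 48 h, compound at 30, 10 or 3 mg/kg iv was given simultaneously with the iv challenge of 10 mg/kg ovalbumin in 1% Evans blue. Dermal bluing area was measured at 30 min, and percent inhibition was calculated. ID50 was taken graphically from the dose-response curve.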

Row | Compound | ED50 [1] [mg/kg] | ED50 [2] [mg/kg]
1 | Cc1c(-c2nn[nH]n2)oc2c(c1=O)CS(=O)(=O)c1ccccc1-2 | 100 | –
2 | CCC(C)c1ccc2c(c1)-c1oc(C(=O)O)cc(=O)c1CS2.NCCO (stereo not drawn) | > 30 | 25
3 | NCCO.O=C(O)c1cc(=O)c2c(o1)-c1cc(Cl)ccc1SC2 | > 100 | 28
4 | CCCCc1ccc2c(c1)-c1oc(C(=O)O)cc(=O)c1CS2.NCCO | > 30 | 19
5 | NCCO.O=C(O)c1cc(=O)c2c(o1)-c1ccccc1S(=O)(=O)C2 | > 100 | > 30
6 | Cc1ccc(Cl)c2c1SCc1c(O)cc(C(=O)O)nc1-2.NCCO | > 30 | > 30
7 | CC1Sc2ccccc2-c2oc(C(=O)O)cc(=O)c21.NCCO (stereo not drawn) | 29 | 8.4
8 | O=C([O-])c1cc(=O)c2c(o1)-c1ccccc1OC2.[K+] | – | 12
9 | Cc1ccc2c(c1)-c1nc(C(=O)O)cc(O)c1CS2.NCCO | 34 | 6.9
10 | CCC(C)c1ccc2c(c1)-c1nc(C(=O)O)cc(O)c1CS2.NCCO (stereo not drawn) | 27 | 8.2
11 | O=c1c(CO)coc2c1COc1ccccc1-2 | 23 | –
12 | Cc1c(-c2nn[nH]n2)oc2c(c1=O)CSc1ccccc1-2 | > 30 | –
13 | CCCCc1ccc2c(c1)-c1nc(C(=O)O)cc(O)c1CS2.NCCO | 20 | 12
14 | NCCO.O=C(O)c1cc(=O)c2c(o1)-c1ccccc1SC2 | > 100 | 25
15 | Cc1ccc(Cl)c2c1SCc1c-2oc(C(=O)O)cc1=O.NCCO | > 100 | 30
16 | NCCO.O=C(O)c1cc(O)c2c(n1)-c1ccccc1SC2 | > 30 | 5.3
17 | O=C([O-])c1cc(=O)c2c(OCC(O)COc3cccc4oc(C(=O)[O-])cc(=O)c34)cccc2o1.[Na+].[Na+] [CROMOLYN SODIUM] | 16.6 | 1
18 | CCC(C)c1ccc2c(c1)-c1nc(C(=O)O)cc(O)c1CS2(=O)=O (stereo not drawn) | > 30 | > 30
19 | Cc1ccc2c(c1)-c1oc(C(=O)O)cc(=O)c1CS2.NCCO | > 30 | 19
20 | NCCO.O=C(O)c1cc(O)c2c(n1)-c1cc(Cl)ccc1SC2 | 33 | 3.3
21 | O=c1c(CO)coc2c1CSc1ccccc1-2 | > 30 | > 30

From ChEMBL document CHEMBL1121367, “Synthesis and antiallergic properties of some 4H,5H-pyrano[3,2-c][1]benzopyran-4-one, 4H,5H-[1]benzothiopyrano[4,3-b]pyran-4-one, and 1,4-dihydro-5h-[1]benzothiopyrano[4,3-b]pyridin-4-one derivatives” (1980)
